Test results taken from ChEMBL document CHEMBL1138115, “The synthesis and aqueous superoxide anion scavenging of water-dispersible lutein esters” (2006).
Structures can show the parent of a compound that is named as a salt.

Legend:
Assay type in all cases: functional
Details in all cases: Homo sapiens
PMNL [1] = assay: Inhibition of Superoxide radical scavenging activity in water at 5.0 mM in PMA-stimulated PMN
In short: (§1)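 Human PMNs were isolated by Percoll gradient (density 1.080 g/mL) from fresh venous blood of a single volunteer and suspended in PAG-CM buffer (PIPES pH 7.4, HSA, glucose, 1 mM CaCl2/MgCl2). 1 × 10⁶ cells were preincubated 5 min with compound in water or 40% EtOH, then stimulated with PMA (1 ng/mL). Superoxide was spin-trapped with DEPMPO (10 mM) and read by X-band EPR. Results are mean % signal inhibition, N=3 per formulation except one N=1.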

PMNL [2] = assay: Inhibition of Superoxide radical scavenging activity in water at 3.0 mM in PMA-stimulated PMN; in short: as §1
PMNL [3] = assay: Inhibition of Superoxide radical scavenging activity in water at 0.1 mM in PMA-stimulated PMN; in short: as §1
PMNL [4] = assay: Inhibition of Superoxide radical scavenging activity in 40% EtOH at 0.1 mM in PMA-stimulated PMN; in short: as §1
PMNL [5] = assay: Inhibition of Superoxide radical scavenging activity in water at 1.0 mM in PMA-stimulated PMN; in short: as §1

CC1=CC(OP(=O)(O)O)CC(C)(C)C1/C=C/C(C)=C/C=C/C(C)=C/C=C/C=C(C)/C=C/C=C(C)/C=C/C1=C(C)CC(OP(=O)(O)O)CC1(C)C (stereo not given) [LUTEIN DIPHOSPHATE SODIUM SALT]
inhibition at 5000 µM (PMNL [1]): 91%
inhibition at 3000 µM (PMNL [2]): 72.3%
inhibition at 100 µM (PMNL [3]): 0%
inhibition at 100 µM (PMNL [4]): 18%
inhibition at 1000 µM (PMNL [5]): 9.3%

CC1=CC(OC(=O)CCC(=O)O)CC(C)(C)C1/C=C/C(C)=C/C=C/C(C)=C/C=C/C=C(C)/C=C/C=C(C)/C=C/C1=C(C)CC(OC(=O)CCC(=O)O)CC1(C)C (stereo not given) [LUTEIN DISUCCINATE SODIUM SALT]
inhibition at 5000 µM (PMNL [1]): 74.7%
inhibition at 3000 µM (PMNL [2]): 61.7%
inhibition at 100 µM (PMNL [3]): 0%
inhibition at 100 µM (PMNL [4]): 5%
inhibition at 1000 µM (PMNL [5]): 13%
